Source: article PMC2903386 (The Journal of Biological Chemistry, 2010)
Non-standard residues stand in square brackets, D forms with d. Residues, ends and D or L forms follow the SMILES beside them. *: point of attachment. X1 = CC[N+]1=C(C=CC=CC=C2N(CCCCCC(=O)NCCN3C(=O)CC(*)C3=O)c3ccc(S(=O)(=O)O)cc3C2(C)C)C(C)(C)c2cc(S(=O)(=O)[O-])ccc21; Ahx = NCCCCCC(=O)O

Legend:
[1] = Cleavage of Cy5-labeled ACPP by liver tissue extract; format: in vitro ADME, mouse; conditions: 5 μM purified Cy5-labeled peptide, 2% liver extract, 37 °C, 2 h, 16% Tricine gel
Method in brief: (§1)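 Fresh mouse tissue was gently homogenized in PBS on ice and spun at 14,000 × g for 1 min; the supernatant was used. 5 μM purified Cy5-labeled test peptide was incubated with 2% liver or tumor extract in PBS containing ZnCl2 at 37 °C for 2 h. Cleaved and uncleaved peptide were resolved on 16% Tricine gels and imaged by fluorescence.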

[2] = system: PyMT mammary tumors; experiment: Fluorescence imaging contrast in PyMT tumor-bearing mice; format: in vivo, mouse; conditions: PyMT mice, fluorescence imaging 6 h after injection of 10 nmol
Method in brief: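 PyMT transgenic mice bearing spontaneous mammary tumors were anesthetized with ketamine 80 mg/kg plus midazolam 5 mg/kg (1:1) and weighed. They were injected via the tail vein with Cy5 peptide: free peptide 100 μl of 100 μM (10 nmol) or albumin-reactive peptide 100 μl of 30 μM (3 nmol). Maestro imaging (ex 640 ± 24 nm, em >700 nm) was done at 6 h or 48 h, comparing tumor with adjacent normal tissue.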

[3] = Tumor standardized uptake value; format: in vivo; conditions: PyMT, mouse, iv, 10 nmol
[4] = Cleavage of Cy5-labeled ACPPs by tumor tissue extract; format: in vitro ADME, mouse; conditions: 5 μM purified Cy5-labeled peptide, 2% tumor extract, 37 °C, 2 h, 16% Tricine gel
Method in brief: as §1

[5] = target: plasmin (Homo sapiens, UniProt P00747); experiment: Cleavage by purified plasmin; format: in vitro ADME; conditions: 5 μM purified Cy5-labeled peptide, 50 nM plasmin, 37 °C, 2 h, 16% Tricine gel
Sequence of plasmin (P00747 581-810 limits assumed): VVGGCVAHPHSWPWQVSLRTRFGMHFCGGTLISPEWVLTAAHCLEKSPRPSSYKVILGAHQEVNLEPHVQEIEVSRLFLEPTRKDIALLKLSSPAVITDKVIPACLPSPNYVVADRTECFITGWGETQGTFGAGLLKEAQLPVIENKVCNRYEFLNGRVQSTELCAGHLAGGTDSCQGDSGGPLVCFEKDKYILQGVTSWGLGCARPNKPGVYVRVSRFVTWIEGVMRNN
Sequence of plasmin (P00747 97-580 partner limits assumed): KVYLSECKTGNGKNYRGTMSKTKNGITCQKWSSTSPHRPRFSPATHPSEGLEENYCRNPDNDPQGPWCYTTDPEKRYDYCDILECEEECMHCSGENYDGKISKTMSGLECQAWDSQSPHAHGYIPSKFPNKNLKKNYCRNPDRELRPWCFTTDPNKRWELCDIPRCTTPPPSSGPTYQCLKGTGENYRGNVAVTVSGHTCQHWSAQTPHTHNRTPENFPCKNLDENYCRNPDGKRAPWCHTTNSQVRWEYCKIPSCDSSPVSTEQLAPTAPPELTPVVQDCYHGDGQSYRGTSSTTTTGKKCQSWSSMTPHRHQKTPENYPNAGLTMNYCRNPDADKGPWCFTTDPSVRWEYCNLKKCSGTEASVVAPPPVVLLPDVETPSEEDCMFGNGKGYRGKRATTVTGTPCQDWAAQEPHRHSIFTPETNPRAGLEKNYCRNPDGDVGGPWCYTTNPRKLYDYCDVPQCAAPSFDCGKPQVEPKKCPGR
Method in brief: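 Plasmin at 50 nM was incubated with 5 μM purified Cy5-labeled test peptide at 37 °C for 2 h, run alongside 2% tumor, liver or kidney extract digests. Products were resolved on 16% Tricine acrylamide gels and detected by Cy5 fluorescence imaging.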

## CC[N+]1=C(C=CC=CC=C2N(CCCCCC(=O)NCCN3C(=O)CC(SC[C@@H](NC(=O)[C@@H](CCCNC(=N)N)NC(=O)[C@@H](CCCNC(=N)N)NC(=O)[C@@H](CCCNC(=N)N)NC(=O)[C@@H](CCCNC(=N)N)NC(=O)[C@@H](CCCNC(=N)N)NC(=O)[C@@H](CCCNC(=N)N)NC(=O)[C@@H](CCCNC(=N)N)NC(=O)[C@@H](CCCNC(=N)N)NC(=O)[C@@H](CCCNC(=N)N)NC(=O)[C@H](CC(C)C)NC(=O)[C@H](CCCCNC(C)=O)NC(=O)[C@H](CC(C)C)NC(=O)[C@H](CCC(N)=O)NC(=O)[C@H](CC(C)C)NC(=O)[C@H](CCCNC(=N)N)NC(=O)CCCCCNC(=O)[C@@H](CCC(=O)O)NC(=O)[C@@H](CCC(=O)O)NC(=O)[C@@H](CCC(=O)O)NC(=O)[C@@H](CCC(=O)O)NC(=O)[C@@H](CCC(=O)O)NC(=O)[C@@H](CCC(=O)O)NC(=O)[C@@H](CCC(=O)O)NC(=O)[C@@H](CCC(=O)O)NC(=O)[C@H](N)CCC(=O)O)C(N)=O)C3=O)c3ccc(S(=O)(=O)O)cc3C2(C)C)C(C)(C)c2cc(S(=O)(=O)[O-])ccc21 (some centres unmarked) [RLQLK(Ac)L ACPP] (H-[dE][dE][dE][dE][dE][dE][dE][dE][dE][Ahx]RLQLK(Ac)L[dR][dR][dR][dR][dR][dR][dR][dR][dR][dC](X1)-NH2)
[1]
  cleavage by liver tissue extract compared with parent RLQLKL ACPP (in words): significantly reduced
[2]
  Tumor to non-tumor contrast, free peptide: less than 3 fold
[3]
  SUV at 6 h: 0.48 ± 0.04 SUV
[4]
  cleavage by tumor extracts, comparison with parent (in words): efficiently cleaved
[5]
  cleavage by plasmin (in words): not cleaved
